# Screening data deposited in PubChem BioAssay by The Scripps Research Institute Molecular Screening Center.
# CHRM4 antagonist = CHRM4 antagonism in calcium assay. P08173. CHO-hM4 cells, ACh EC80, Fluo-8 calcium fluorescence. inhibition, % at 3 µM. actives 0.73% (n = 360,000). AID 624125;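 active = inhibition above its plate's cutoff, the mean inhibition of sample wells plus 3 SD, cut at about 27% in these data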;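 note: 0% = acetylcholine EC80 with DMSO and 100% = DMSO without agonist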
# Target sequence (P08173 whole entry, looked up): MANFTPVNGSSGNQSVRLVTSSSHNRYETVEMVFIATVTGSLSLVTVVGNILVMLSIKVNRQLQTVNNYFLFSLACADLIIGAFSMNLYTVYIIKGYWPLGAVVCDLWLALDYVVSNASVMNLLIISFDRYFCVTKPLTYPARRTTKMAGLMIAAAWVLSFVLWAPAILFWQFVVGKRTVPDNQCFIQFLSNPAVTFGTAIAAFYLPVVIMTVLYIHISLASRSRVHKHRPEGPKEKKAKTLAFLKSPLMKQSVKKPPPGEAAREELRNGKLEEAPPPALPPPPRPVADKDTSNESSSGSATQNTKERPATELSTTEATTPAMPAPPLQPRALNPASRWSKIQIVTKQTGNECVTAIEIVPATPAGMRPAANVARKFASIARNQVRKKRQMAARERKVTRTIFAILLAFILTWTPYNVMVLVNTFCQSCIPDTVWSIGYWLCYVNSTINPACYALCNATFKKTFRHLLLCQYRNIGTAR
# CHRM5 PAM = positive allosteric modulators of human muscarinic M5 receptor | CHO-K1 hM5, Fluo-8 calcium, ACh EC20 PAM; 0% = ACh EC20, 100% = ACh EC100 | activation, % at 3 µM | actives 0.3% (n = 360,000) | AID 624038;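 active = activation above the run cutoff, the mean activation of all test compounds plus 3 SD, cut at about 18% in these data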
#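 Measured by: Fluo-8 calcium fluorescence; material: human M5 receptor in CHO-K1 cells; schedule: Post-acetylcholine fluorescence recording 140 s; benchmarks: low control EC20 acetylcholine (0%), high control EC100 acetylcholine (100%); read-out: Max/basal fluorescence ratio as % of EC20–EC100 ACh window; compound: single dose, 3 µM nominal final test concentration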
# CHRM5 agonist = agonists of human muscarinic M5 receptor (CHRM5); CHO-K1 hM5 cells, Fluo-8 calcium fluorescence; 0% DMSO wells, 100% maximal acetylcholine response; P08912; AID 624037; actives 0.19% (n = 360,000); activation, % at 3 µM;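 active = activation above the run's mean over test compounds plus 3 SD, cut at about 23% in these data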;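 note: signal is peak over basal fluorescence ratio across the kinetic read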
# CHRM4 agonist = CHRM4 agonism in calcium assay | P08173 | CHO-K1 hM4/Gqi5, Fluo-8 calcium fluorescence; vehicle 0%, full acetylcholine response 100% | activation, % at 3 µM | actives 0.14% (n = 360,000) | AID 624127;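 active = activation above the run mean over all test wells plus 3 SD, cut at about 32% in these data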;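 note: peak over basal fluorescence ratio per well then scaled between controls; 0% = DMSO wells and 100% = acetylcholine at EC100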
# CHRM5 antagonist = CHRM5 antagonism in calcium assay | AID 624040 | inhibition, % at 3 µM | CHO-hM5 cells, Fluo-8 calcium fluorescence, ACh EC80 | actives 0.59% (n = 360,000);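 active = inhibition above a per-plate cutoff, the mean of that plate's test compounds plus 3 SD, cut at about 27% in these data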;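 note: 0% = acetylcholine EC80 with DMSO and 100% = DMSO without agonist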
# M4 PAM = CHRM4 positive allosteric modulation. AID 624126. actives 0.4% (n = 360,000). CHO-K1 hM4/Gqi5, Fluo-8 calcium fluorescence, ACh EC20; 0% = ACh EC20, 100% = maximal ACh. activation, % at 3 µM. P08173;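 active = activation above its plate's cutoff, the mean activation of sample wells plus 3 SD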
# Starred values were filed as active, the others as inactive. Rows were chosen to be rich in hits. Some 1.9% of all compounds tested hit in one or more screens of this group.
SMILES,CHRM4 antagonist,CHRM5 PAM,CHRM5 agonist,CHRM4 agonist,CHRM5 antagonist,M4 PAM
COc1ccc(-n2nc3c(N4CCC(C(=O)N5CCC(C)CC5)CC4)nnc(C)c3c2C)cc1,20.5,-14.9,-5.1,0.6,42.9*,-12.2
COc1ccc(-c2nnc(N3CCOCC3)c3ccccc23)cc1,4.0,-1.5,-1.5,-0.3,5.0,-3.3
CCCC(=O)Nc1ccc(OCC(O)CNC(C)C)c(C(C)=O)c1 (stereo unspecified),99.9*,-17.6,-1.1,1.6,9.6,-18.0
COCCN(C(=O)c1ccc(-c2ccc(Cl)cc2)o1)c1c(N)n(Cc2ccccc2)c(=O)[nH]c1=O,1.0,-3.3,1.7,2.8,3.5,6.6
O=C(Nc1ccccc1)Nc1cc([N+](=O)[O-])ccc1F,-10.8,-14.3,6.2,10.6,4.5,2.9
C#CCNC(=O)C[C@@H]1C[C@@]2(C(=O)OCC)CCC=C2N(Cc2ccco2)C1=O,-10.5,3.0,1.3,1.4,0.8,28.1*
COc1ccc(NC(=O)CSc2nnc3n2CCCCC3)cc1OC,-9.4,5.5,-1.1,-0.3,-7.2,7.0
OC(C#Cc1ccccc1)(c1ccccc1)c1ccccc1,7.9,-1.8,-1.5,-1.0,11.7,-6.2
Cn1c(=O)c2c(nc(SCCN3CCCCC3)n2Cc2ccccc2)n(C)c1=O,27.8*,-7.1,-6.8,-0.7,5.0,-20.1
Cc1cc(Nc2ccccc2)nc(NCc2ccccc2)n1,21.9,-14.4,4.7,12.8,29.7*,-11.4
CCN(CC)CCN1CCN(c2cnc(C)cn2)CC1,-9.9,-3.8,0.0,0.7,5.6,-2.0
CCOC(=O)CCc1nn(C)c(=O)c2ccccc12,-0.3,-13.8,-2.8,3.2,66.6*,7.7
COc1ccc(-c2nnc(SCC(=O)NCC3CCCO3)o2)cc1 (stereo unspecified),3.2,2.5,-4.9,0.5,7.5,-0.6
COC(=O)C1=C(C)NC2=C(C(=O)C(C(=O)OC)C(c3ccc(OC)cc3)C2)C1c1ccccn1 (stereo unspecified),-18.6,37.4*,-1.9,5.5,3.0,-1.8
CCn1c(SCC(=O)Nc2ccccc2)nc2c1c(=O)n(C)c(=O)n2C,6.9,18.3*,2.2,1.6,1.4,-3.8
COc1ccc(NC(=O)Nc2ccc3c(c2)N(C)C(=O)CS3)cc1Cl,17.4,-23.5,8.6,21.6,31.1*,-14.6
CO/N=C/c1ccc(N2CCN(C(=O)c3ccc(Cl)cc3Cl)CC2)c([N+](=O)[O-])c1,40.4*,-15.6,18.0,31.2,23.4,-30.0
CSc1nc(-c2ccc(Cl)cc2)c(C#N)c(=O)n1C,-10.0,4.4,2.9,1.8,-3.1,20.1*
CC(C)N(CC#CC(O)(c1ccccc1)c1ccccc1)C(C)C,98.2*,-31.8,-21.4,1.2,95.6*,-59.2
Cc1ccccc1-c1nc(CS(=O)CC(=O)NCc2ccc3c(c2)OCO3)c(C)o1 (stereo unspecified),1.8,-10.6,-4.6,5.9,26.0,-0.8
NC(=O)NN=C1CCN2CCCc3cccc1c32,-8.0,3.2,-0.6,1.2,4.2,0.1
COc1ccc(-c2nc3ccc(C)cn3c2Cc2ccccc2)cc1OC,-13.1,1.7,-0.6,1.9,0.2,-1.6
O=C(N/N=C/c1ccc(O)cc1)c1ccc(COc2cc(Cl)ccc2Cl)o1,20.3,-6.0,34.9*,25.2,11.5,-9.3
O=S(=O)(Nc1ccc(F)cc1)c1ccc(S(=O)(=O)N2CCOCC2)cc1,2.6,-4.8,27.0*,17.7,0.3,-2.7
CCC(=O)NC(C)C(c1cccs1)N1CCOCC1 (stereo unspecified),-7.6,1.0,1.6,-0.1,-1.5,8.3
SMILES,CHRM4 antagonist,CHRM5 PAM,CHRM5 agonist,CHRM4 agonist,CHRM5 antagonist,M4 PAM
Cn1nc(C(F)(F)F)c(/C=N/OC(=O)c2ccccc2)c1SCc1ccc(Cl)cc1,10.4,-10.3,-6.9,0.1,5.6,-18.2
COc1ccc(NC(=S)NNc2ccc([N+](=O)[O-])cc2S(=O)(=O)Nc2ccc(C)cc2C)cc1,2.6,-21.7,0.2,8.0,33.8*,-5.0
CCc1ccc(C2CC(=O)N3CN(c4ccccc4)CSC3=C2C#N)cc1 (stereo unspecified),1.0,2.9,-0.5,0.2,-3.8,-8.9
CCCCCNC(=O)C(c1cccc2ccccc12)n1c(=O)c(-c2cc3ccccc3[nH]2)nc2ccccc21 (stereo unspecified),-5.3,-2.9,1.8,0.9,-0.8,-4.0
O=[N+]([O-])c1ccc(S(=O)(=O)Nc2ccncc2)cc1,2.3,4.1,-0.8,1.4,2.1,0.2
Cc1ccc(C(=O)CSc2nc3cc(S(=O)(=O)N4CCOCC4)ccc3o2)cc1,-9.1,19.4*,-0.2,1.3,-11.1,6.8
CCn1cc([N+](=O)[O-])c(C(=O)N2N=C(c3ccc4ccccc4c3)CC2c2ccccc2O)n1 (stereo unspecified),9.9,5.8,-0.7,6.3,5.7,1.2
C=CCNC(=S)Nc1ccc(OC(F)F)c(Cl)c1,15.4,-13.7,2.5,18.8,28.6*,-5.2
Cn1c(=O)oc2cc(S(=O)(=O)CCC(=O)N3CCN(c4ccccc4F)CC3)ccc21,-16.3,37.5*,10.6,3.4,10.9,7.9
N=C1/C(=C\c2coc3ccc(O)cc3c2=O)C(=O)N=C2SC=CN12,22.6,-29.4,65.2*,49.7*,26.2,-34.1
CC(C)=CCCC(C)c1cc(C(=O)NCCc2ccc(O)cc2)c(N)s1 (stereo unspecified),2.3,6.7,5.0,1.1,-11.9,-2.5
O=C1CCCCC1C(O)(C(=O)c1ccccc1)c1ccccc1 (stereo unspecified),5.8,-2.2,-2.2,-3.1,11.0,-1.4
CC(C)C(=O)NCCn1ccc2ccccc21,3.0,5.5,-1.4,1.3,-8.9,29.6*
O=C(NCc1ccc(F)cc1)NC(=O)c1ccc(Cl)cc1,4.8,-2.7,-4.0,0.8,6.9,5.6
c1ccc(-c2csc(Nc3ccccn3)n2)cc1,0.3,13.6,12.8,-1.3,-7.9,4.3
N=C1/C(=C\c2coc3ccccc3c2=O)C(=O)N=C2SC(c3ccncc3)=NN12,28.3*,-33.8,65.0*,41.2*,51.5*,-36.6
CCC1CCCCN1CCCNS(=O)(=O)c1ccc2c(c1)oc(=O)n2C (stereo unspecified),-1.3,-3.2,-2.8,0.3,14.1,-4.8
O=C(CCNS(=O)(=O)c1ccc(Br)cc1)NCc1ccc(F)cc1,5.0,4.2,-3.0,1.2,-11.4,0.5
CN1CCN(C2=Cc3ccc(Cl)cc3Sc3ccc(F)cc32)CC1,18.3,-9.6,-10.0,9.6,5.2,-11.2
CCOc1ccc(S(=O)(=O)N(C)CC(=O)NC2CC2)cc1,-3.1,-3.5,-5.6,0.1,14.5,12.1
Cc1sc2ncnc(N3CCN(S(=O)(=O)c4ccc(C(C)(C)C)cc4)CC3)c2c1C,-5.6,-3.1,1.9,1.9,11.9,5.7
CCN1CCN(c2ccc(NC(=O)c3cccc(OCc4ccccc4)c3)cc2)CC1,18.3,-19.2,-7.7,8.6,33.0*,-24.3
